Legend:
K562 cancer cells = assay: Cell morphological observation by light microscope, K562; format: cell-based, human; details: high concentrations (10 mM shown at 72 h), also at 48 and 96 h
[1] = system: doxorubicin-resistant K562/Dox (P-glycoprotein-overexpression) leukemia cells; assay: Cell viability, resazurin assay, K562/Dox; format: cell-based, human; details: K562/Dox, 48, 72, and 96 h
Method in brief: (§1)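 Cells seeded at 5×10^4 cells mL⁻¹ and exposed to a range of test compound concentrations for 48, 72 and 96 h. Resazurin solution (0.1 mg mL⁻¹) was then added, followed by a further 4 h incubation. Fluorescence was read at ex 570/em 590 nm. % viability = (F treated/F untreated control) × 100. Three independent experiments, mean ± S.E.; Student's t-test versus untreated control, p<0.05.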

[2] = Cell viability, resazurin assay, K562/Dox; format: cell-based, human; details: human
Method in brief: as §1

[3] = Cell viability, resazurin assay, K562; format: cell-based, human; details: human, K562 cells (doxorubicin-sensitive leukemia)
Method in brief: as §1

[4] = system: doxorubicin-sensitive K562 leukemia cells; assay: Cell viability, resazurin assay, K562; format: cell-based, human; details: for cell viability percentage vs control group: K562, 48, 72, and 96 h
Method in brief: as §1

[5] = target: human serum albumin (HSA) (Homo sapiens, UniProt P02768); assay: Fluorescence quenching of HSA by 4-HBA or VA; format: binding; details: for fluorescence quenching mechanism: from temperature dependence of Ksv and Kq; for quenching rate constant Kq ± SE: τ0 5 ns; for enthalpy change ΔH / entropy change ΔS: from Kb at 298 and 310 K
human serum albumin (HSA), sequence (P02768 25-609): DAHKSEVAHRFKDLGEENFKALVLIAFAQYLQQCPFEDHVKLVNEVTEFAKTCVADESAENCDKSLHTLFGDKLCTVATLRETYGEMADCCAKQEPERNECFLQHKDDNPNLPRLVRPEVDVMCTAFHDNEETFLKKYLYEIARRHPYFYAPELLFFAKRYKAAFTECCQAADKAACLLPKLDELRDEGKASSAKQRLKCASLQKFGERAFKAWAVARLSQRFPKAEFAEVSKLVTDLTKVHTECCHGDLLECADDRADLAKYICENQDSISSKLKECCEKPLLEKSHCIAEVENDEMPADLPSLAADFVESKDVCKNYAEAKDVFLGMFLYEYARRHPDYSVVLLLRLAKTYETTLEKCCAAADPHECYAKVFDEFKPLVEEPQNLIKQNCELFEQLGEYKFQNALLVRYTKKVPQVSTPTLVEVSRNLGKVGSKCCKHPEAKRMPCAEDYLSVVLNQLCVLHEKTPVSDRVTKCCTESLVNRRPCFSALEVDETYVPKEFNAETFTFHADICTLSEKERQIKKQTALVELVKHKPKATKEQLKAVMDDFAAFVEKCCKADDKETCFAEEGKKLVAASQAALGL
Method in brief: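 HSA (1 μM) in PBS was titrated with test compound to final 0–10,000 μM. Intrinsic fluorescence was recorded at ex 280 nm, em 290–500 nm, slits 5 nm, 1.0 cm cell, at 298 and 310 K and pH 6, 7.4 and 8. Intensity at 342 nm was fitted by Stern–Volmer (τ0 5 ns) for KSV/Kq and by double-log plot for Kb and n. ΔH, ΔS and ΔG were derived from these fits.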

[6] = 0.01, 0.05, 0.1, 0.5, 1, and 5 mM
[7] = 298 and 310 K, pHs 7.4, 6.0 and 8.0

O=C(O)c1ccc(O)cc1 [4-HBA, 4-Hydroxybenzoic acid]
morphological changes in treated cells (K562 cancer cells): rough cells, shrinking cells, irregular shape cells, and membrane blebbing | cell viability percentage vs control group [1, 6]: did not significantly change | viability at 48 h, 10 mM [2]: 75.4 ± 8.61% | viability at 72 h, 10 mM [2]: 70.4 ± 5.21% | viability at 96 h, 10 mM [2]: 66.3 ± 7.67% | viability at 72 h, 10 mM [3]: 90.3 ± 0.96% | viability at 96 h, 10 mM [3]: 87.6 ± 1.01% | cell viability percentage ([4]; K562, 10 mM, 48 h): did not significantly change | cell viability percentage vs control group [4, 6]: did not significantly change | concentrations at which fluorescence intensity of HSA decreased [5, 7]: 5–10,000 μM | concentrations at which fluorescence intensity of HSA decreased ([5]; PBS pH 7.4, 298 K, 1 μM HSA): 5–10,000 μM | fluorescence quenching mechanism [5]: static quenching mechanism | Gibbs binding free energy change ΔG ([5]; pH 6.0, 298 K): -4.178 kcal/mol | Stern-Volmer quenching constant KSV ± SE ([5]; pH 6.0, 298 K): 4.4982 ± 2.10 × 10^3 L mole^−1 | number of binding site n ± SE ([5]; pH 6.0, 298 K): 0.8623 ± 0.05 | quenching rate constant Kq ± SE ([5]; pH 6.0, 298 K): 0.8996 ± 0.42 × 10^12 L. mole^−1 s^−1 | Gibbs binding free energy change ΔG ([5]; pH 6.0, 310 K): -3.769 kcal/mol | Stern-Volmer quenching constant KSV ± SE ([5]; pH 6.0, 310 K): 4.2857 ± 0.93 × 10^3 L mole^−1 | number of binding site n ± SE ([5]; pH 6.0, 310 K): 0.9016 ± 0.06 | quenching rate constant Kq ± SE ([5]; pH 6.0, 310 K): 0.8572 ± 0.19 × 10^12 L. mole^−1 s^−1 | enthalpy change ΔH ([5]; pH 6.0): -14.3 kcal/mol | entropy change ΔS ([5]; pH 6.0): −142.12 J. mol^−1 K^−1 | Gibbs binding free energy change ΔG ([5]; pH 7.4, 298 K): -2.753 kcal/mol | Stern-Volmer quenching constant KSV ± SE ([5]; pH 7.4, 298 K): 3.0657 ± 1.18 × 10^3 L mole^−1 | number of binding site n ± SE ([5]; pH 7.4, 298 K): 0.6130 ± 0.05 | quenching rate constant Kq ± SE ([5]; pH 7.4, 298 K): 0.6131 ± 0.24 × 10^12 L. mole^−1 s^−1 | Gibbs binding free energy change ΔG ([5]; pH 7.4, 310 K): -2.36 kcal/mol | Stern-Volmer quenching constant KSV ± SE ([5]; pH 7.4, 310 K): 2.7164 ± 0.27 × 10^3 L mole^−1 | number of binding site n ± SE ([5]; pH 7.4, 310 K): 0.7235 ± 0.05 | quenching rate constant Kq ± SE ([5]; pH 7.4, 310 K): 0.5433 ± 0.05 × 10^12 L. mole^−1 s^−1 | enthalpy change ΔH ([5]; pH 7.4): -12.42 kcal/mol | entropy change ΔS ([5]; pH 7.4): −135.72 J. mol^−1 K^−1 | Gibbs binding free energy change ΔG ([5]; pH 8.0, 298 K): -3.623 kcal/mol | Stern-Volmer quenching constant KSV ± SE ([5]; pH 8.0, 298 K): 1.8046 ± 0.51 × 10^3 L mole^−1 | number of binding site n ± SE ([5]; pH 8.0, 298 K): 0.8005 ± 0.11 | quenching rate constant Kq ± SE ([5]; pH 8.0, 298 K): 0.3609 ± 0.10 × 10^12 L. mole^−1 s^−1 | Gibbs binding free energy change ΔG ([5]; pH 8.0, 310 K): -3.382 kcal/mol | Stern-Volmer quenching constant KSV ± SE ([5]; pH 8.0, 310 K): 1.4572 ± 0.25 × 10^3 L mole^−1 | number of binding site n ± SE ([5]; pH 8.0, 310 K): 1.0784 ± 0.29 | quenching rate constant Kq ± SE ([5]; pH 8.0, 310 K): 0.2914 ± 0.05 × 10^12 L. mole^−1 s^−1 | enthalpy change ΔH ([5]; pH 8.0): -9.661 kcal/mol | entropy change ΔS ([5]; pH 8.0): −84.76 J. mol^−1 K^−1

COc1cc(C(=O)O)ccc1O [VA, 4-hydroxy-3-methoxybenzoic acid]
morphological changes in treated cells (K562 cancer cells): rough cells, shrinking cells, irregular shape cells, and membrane blebbing | cell viability percentage vs control group ([1]; 0.01, 0.05, 0.1, 0.5, and 1 mM): did not significantly change | viability at 48 h, 5 mM [2]: 75.3 ± 6.23% | viability at 48 h, 10 mM [2]: 53.5 ± 10.7% | viability at 72 h, 5 mM [2]: 70.7 ± 11.1% | viability at 72 h, 10 mM [2]: 41 ± 5.78% | viability at 96 h, 5 mM [2]: 65.5 ± 2.36% | viability at 96 h, 10 mM [2]: 35.9 ± 3.61% | viability at 48 h, 5 mM [3]: 79.8 ± 3.98% | viability at 48 h, 10 mM [3]: 70.6 ± 2.93% | viability at 72 h, 5 mM [3]: 81.3 ± 6.51% | viability at 72 h, 10 mM [3]: 58 ± 5.46% | viability at 96 h, 5 mM [3]: 82.9 ± 5.89% | viability at 96 h, 10 mM [3]: 56.7 ± 18.2% | cell viability percentage vs control group ([4]; 0.01, 0.05, 0.1, 0.5, and 1 mM): did not significantly change | concentrations at which fluorescence intensity of HSA decreased [5, 7]: 2,000 to 10,000 μM | concentrations at which fluorescence intensity of HSA decreased ([5]; PBS pH 7.4, 298 K, 1 μM HSA): 2,000 to 10,000 μM | fluorescence quenching mechanism [5]: dynamic quenching mechanism | Gibbs binding free energy change ΔG ([5]; pH 6.0, 298 K): -3.411 kcal/mol | Stern-Volmer quenching constant KSV ± SE ([5]; pH 6.0, 298 K): 1.2621 ± 0.19 × 10^3 L mole^−1 | number of binding site n ± SE ([5]; pH 6.0, 298 K): 0.7071 ± 0.08 | quenching rate constant Kq ± SE ([5]; pH 6.0, 298 K): 0.2524 ± 0.04 × 10^12 L. mole^−1 s^−1 | Gibbs binding free energy change ΔG ([5]; pH 6.0, 310 K): -3.109 kcal/mol | Stern-Volmer quenching constant KSV ± SE ([5]; pH 6.0, 310 K): 1.4092 ± 0.09 × 10^3 L mole^−1 | number of binding site n ± SE ([5]; pH 6.0, 310 K): 0.6174 ± 0.08 | quenching rate constant Kq ± SE ([5]; pH 6.0, 310 K): 0.2818 ± 0.02 × 10^12 L. mole^−1 s^−1 | enthalpy change ΔH ([5]; pH 6.0): -10.9 kcal/mol | entropy change ΔS ([5]; pH 6.0): −105.08 J. mol^−1 K^−1 | Gibbs binding free energy change ΔG ([5]; pH 7.4, 298 K): -2.737 kcal/mol | Stern-Volmer quenching constant KSV ± SE ([5]; pH 7.4, 298 K): 0.7564 ± 0.03 × 10^3 L mole^−1 | number of binding site n ± SE ([5]; pH 7.4, 298 K): 0.5786 ± 0.03 | quenching rate constant Kq ± SE ([5]; pH 7.4, 298 K): 0.1513 ± 0.01 × 10^12 L. mole^−1 s^−1 | Gibbs binding free energy change ΔG ([5]; pH 7.4, 310 K): -2.35 kcal/mol | Stern-Volmer quenching constant KSV ± SE ([5]; pH 7.4, 310 K): 0.8312 ± 0.09 × 10^3 L mole^−1 | number of binding site n ± SE ([5]; pH 7.4, 310 K): 0.3816 ± 0.09 | quenching rate constant Kq ± SE ([5]; pH 7.4, 310 K): 0.1662 ± 0.02 × 10^12 L. mole^−1 s^−1 | enthalpy change ΔH ([5]; pH 7.4): -12.45 kcal/mol | entropy change ΔS ([5]; pH 7.4): −136.42 J. mol^−1 K^−1 | Gibbs binding free energy change ΔG ([5]; pH 8.0, 298 K): -3.069 kcal/mol | Stern-Volmer quenching constant KSV ± SE ([5]; pH 8.0, 298 K): 0.7592 ± 0.06 × 10^3 L mole^−1 | number of binding site n ± SE ([5]; pH 8.0, 298 K): 0.6340 ± 0.04 | quenching rate constant Kq ± SE ([5]; pH 8.0, 298 K): 0.1518 ± 0.01 × 10^12 L. mole^−1 s^−1 | Gibbs binding free energy change ΔG ([5]; pH 8.0, 310 K): -2.99 kcal/mol | Stern-Volmer quenching constant KSV ± SE ([5]; pH 8.0, 310 K): 1.0384 ± 0.07 × 10^3 L mole^−1 | number of binding site n ± SE ([5]; pH 8.0, 310 K): 0.5257 ± 0.08 | quenching rate constant Kq ± SE ([5]; pH 8.0, 310 K): 0.2077 ± 0.01 × 10^12 L. mole^−1 s^−1 | enthalpy change ΔH ([5]; pH 8.0): -5.062 kcal/mol | entropy change ΔS ([5]; pH 8.0): −27.97 J. mol^−1 K^−1

From article PMC8278208 (Toxicology Reports, 2021)
